Data published in ChEMBL document CHEMBL3297737, “Discovery of the first potent and orally available agonist of the orphan G-protein-coupled receptor 52” (J Med Chem, 2014).
Calls of active or inactive are those of the source. The calls are words filed in the database; no cut-off is given here.

Experiments:
[1] = molecular target: T1, G-protein coupled receptor 52 (Homo sapiens, UniProt Q9Y2T5); experiment: Agonist activity at GPR52 (unknown origin)
[2] = molecular target: T1, G-protein coupled receptor 52; experiment: Agonist activity at GPR52 (unknown origin) relative to control
[3] = molecular target: T1, G-protein coupled receptor 52; experiment: Agonist activity at human GPR52 expressed in CHO cells assessed as cAMP production after 30 mins by Alphascreen assay relative to N-(2-Hydroxyethyl)-3-{2-[3-(trifluoromethyl)benzyl]-1-benzofuran-4-yl}benzamide; type: functional, cell-based
[4] = molecular target: T1, G-protein coupled receptor 52; experiment: Agonist activity at human GPR52 expressed in CHO cells assessed as cAMP production after 30 mins by Alphascreen assay; type: functional, cell-based
[5] = molecular target: T1, G-protein coupled receptor 52; experiment: Agonist activity at human GPR52 expressed in CHO cells assessed as cAMP production at 10 uM after 30 mins by Alphascreen assay; type: functional, cell-based
[6] = Cmax in mouse at 1 mg/kg, po administered via cassette dosing; type: ADME, organism-based; set-up: dose 1 mg/kg, route oral; conditions: in vivo
Method in brief: (§1)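 Mouse cassette dosing at 0.1 mg/kg iv and 1 mg/kg po. Plasma Cmax, AUC0–8h and oral bioavailability determined.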

[7] = AUC (0 to 8 hrs) in mouse at 1 mg/kg, po administered via cassette dosing; type: ADME, organism-based; set-up: time < 8 hr, dose 1 mg/kg, route oral; conditions: plasma; method in brief: as §1
[8] = Oral bioavailability in mouse at 1 mg/kg administered via cassette dosing; type: ADME, organism-based; conditions: in vivo; method in brief: as §1
[9] = Ratio of AUC from brain to plasma in mouse at 30 mg/kg, po; type: ADME, organism-based; set-up: dose 30 mg/kg, route oral; conditions: read-out: Ratio AUC
Method in brief: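 Brain/plasma AUC ratio determined in mice after oral administration of 30 mg/kg.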

[10] = molecular target: D(1A) dopamine receptor (Homo sapiens) (UniProt P21728); experiment: Agonist activity at human dopamine D1 receptor expressed in CHO cells; type: cell-based
D(1A) dopamine receptor (Homo sapiens), sequence (P21728 whole entry): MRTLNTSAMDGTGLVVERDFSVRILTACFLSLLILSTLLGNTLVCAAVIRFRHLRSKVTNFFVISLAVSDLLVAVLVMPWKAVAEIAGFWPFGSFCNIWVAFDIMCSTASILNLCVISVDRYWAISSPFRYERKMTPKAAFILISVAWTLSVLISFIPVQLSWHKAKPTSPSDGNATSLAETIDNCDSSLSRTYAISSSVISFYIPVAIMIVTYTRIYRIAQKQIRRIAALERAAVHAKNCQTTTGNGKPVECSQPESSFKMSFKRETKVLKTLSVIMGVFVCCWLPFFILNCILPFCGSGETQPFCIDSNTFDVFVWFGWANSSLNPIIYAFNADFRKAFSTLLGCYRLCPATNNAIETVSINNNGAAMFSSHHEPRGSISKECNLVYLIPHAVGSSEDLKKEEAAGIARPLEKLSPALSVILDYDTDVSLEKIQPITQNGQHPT
Method in brief: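 cAMP production measured in CHO cells expressing human dopamine D1 receptor (DRD1). Mean ± SD, n = 4.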

[11] = molecular target: D(1A) dopamine receptor (Homo sapiens) (UniProt P21728); experiment: Agonist activity at dopamine D1 receptor (unknown origin)
[12] = molecular target: D(2) dopamine receptor (Homo sapiens) (UniProt P14416); experiment: Agonist activity at dopamine D2 receptor (unknown origin)
D(2) dopamine receptor (Homo sapiens), sequence (P14416 whole entry): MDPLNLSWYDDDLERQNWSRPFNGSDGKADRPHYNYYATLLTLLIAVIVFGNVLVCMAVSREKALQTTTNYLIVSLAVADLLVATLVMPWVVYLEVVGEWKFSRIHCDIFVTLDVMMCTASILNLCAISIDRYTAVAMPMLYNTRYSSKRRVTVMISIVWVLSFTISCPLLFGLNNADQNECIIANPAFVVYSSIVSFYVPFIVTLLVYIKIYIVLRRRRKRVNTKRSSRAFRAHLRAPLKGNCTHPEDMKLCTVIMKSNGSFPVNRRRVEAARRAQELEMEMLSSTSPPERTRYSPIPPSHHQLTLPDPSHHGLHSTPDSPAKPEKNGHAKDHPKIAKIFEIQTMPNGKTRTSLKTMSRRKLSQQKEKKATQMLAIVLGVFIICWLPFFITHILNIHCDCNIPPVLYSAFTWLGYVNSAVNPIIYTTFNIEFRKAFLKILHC

[13] = organism: Homo sapiens; experiment: Agonist activity at 5HT2 receptor (unknown origin)
[14] = organism: Homo sapiens; experiment: Agonist activity at AMPA receptor (unknown origin)
[15] = molecular target: Glutamate [NMDA] receptor (Homo sapiens) (UniProt Q05586+Q12879+Q13224+O15399+O60391+Q14957+Q8TCU5); experiment: Agonist activity at NMDA receptor (unknown origin)
[16] = system: Mus musculus; experiment: Antipsychotic activity against methamphetamine-induced hyperlocomotion in po dosed ICR mouse administered 60 mins prior to methamphetamine challenge measured 150 mins post compound challenge; type: functional, organism-based
Method in brief: (§2)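 Male ICR mice, 7–8 weeks old, each in its own cage. Locomotor activity monitored. Compound given orally (1–30 mg/kg) after 60 min habituation. Methamphetamine 2 mg/kg sc injected 60 min later. Activity counts recorded for 150 min after compound dosing. n = 6–7 per group. Williams test versus vehicle + methamphetamine.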

[17] = system: Mus musculus; experiment: Toxicity in ICR mouse assessed as cataleptogenic effect at 100 mg/kg, po after 1 to 2 hrs; type: organism-based; set-up: dose 100 mg/kg, route oral; conditions: in vivo
Method in brief: (§3)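 Male ICR mice, 6–7 weeks old, dosed orally (10–100 mg/kg). Tested 1 and 2 h post-dose by placing forepaws on a steel bar, hind legs on the surface. Time holding immobile posture recorded, capped at 30 s. Three trials averaged per mouse. n = 6 per group. Williams test versus vehicle.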

[18] = system: Mus musculus; experiment: Toxicity in ICR mouse assessed as extrapyramidal side effects at 100 mg/kg, po after 1 to 2 hrs; type: organism-based; set-up: dose 100 mg/kg, route oral; conditions: in vivo; method in brief: as §3
[19] = system: Mus musculus; experiment: Antipsychotic activity against methamphetamine-induced hyperlocomotion in ICR mouse at 3 mg/kg, po administered 60 mins prior to methamphetamine challenge measured 150 mins post compound challenge; type: functional, organism-based; set-up: dose 3 mg/kg; method in brief: as §2

T1 sequence (Q9Y2T5 whole entry): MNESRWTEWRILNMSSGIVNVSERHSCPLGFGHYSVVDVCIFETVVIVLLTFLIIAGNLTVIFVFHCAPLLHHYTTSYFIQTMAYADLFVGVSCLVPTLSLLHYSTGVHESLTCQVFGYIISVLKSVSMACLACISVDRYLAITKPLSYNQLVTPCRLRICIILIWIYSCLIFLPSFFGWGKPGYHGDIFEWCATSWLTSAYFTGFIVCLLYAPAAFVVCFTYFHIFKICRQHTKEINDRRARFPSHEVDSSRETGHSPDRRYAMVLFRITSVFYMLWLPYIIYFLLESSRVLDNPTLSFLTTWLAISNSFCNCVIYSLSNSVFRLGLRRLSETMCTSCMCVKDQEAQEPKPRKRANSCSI

| Compound | Emax [3] | EC50 [4] | also measured |
| --- | --- | --- | --- |
| O=C(NCCO)c1cccc(-c2cccc(OCCc3cc(F)cc(Cl)c3)n2)c1 | – | – | EC50 [1]: 347 nM; Emax [2]: 79% |
| COCCNC(=O)c1cccc(-c2cccc3cc(Cc4cccc(C(F)(F)F)c4)sc23)c1 | 85% | 42.7 nM | – |
| COc1ccc(-c2ccnc(NCCc3ccc(OC)c(OC)c3)n2)cc1 | – | > 10000 nM | Activity [5]: 33% |
| O=C(NCCO)c1cccc(-c2cccc3c2OC(Cc2cccc(C(F)(F)F)c2)C3)c1 (racemic) | 56.1% | 209 nM | – |
| COCCNC(=O)c1cccc(-c2cccc3cc(Cc4cc(F)cc(Cl)c4)sc23)c1 | 79.8% | 29.5 nM | Cmax [6]: 108 ng/mL; AUC(0-t) at 8 h [7]: 614 ng·h/mL; bioavailability [8]: 73%; Kp [9]: 0.94; Activity [10]: inactive; Activity [11]: inactive; Activity [12]: inactive; Activity [13]: inactive; Activity [14]: inactive; Activity [15]: inactive; Activity [16]: Dose-dependent effect; Activity [17]: Non-toxic; Activity [18]: Non-toxic; Activity [19]: Active |
| O=C(NCCO)c1cccc(-c2cccc(OCCc3cccc(C(F)(F)F)c3)n2)c1 | – | – | EC50 [1]: 646 nM; Emax [2]: 73.1% |
| NC(=O)CNC(=O)c1cccc(-c2cccc3cc(Cc4cccc(C(F)(F)F)c4)sc23)c1 | 102% | 55 nM | – |
| Cc1c(Cc2cccc(C(F)(F)F)c2)oc2c(-c3cccc(C(=O)NCCO)c3)cccc12 | 71.5% | 81.3 nM | – |
| NC(=O)CNC(=O)c1cccc(-c2ccc(F)c3cc(Cc4cccc(C(F)(F)F)c4)sc23)c1 | 107% | 83.2 nM | – |

The next lines start with results.

| Emax [3] | EC50 [4] | Compound | also measured |
| --- | --- | --- | --- |
| – | > 10000 nM | Cc1c(Cc2cccc(C(F)(F)F)c2)oc2cccc(-c3cccc(C(=O)NCCO)c3)c12 | Activity [5]: 20% |
| 45.9% | 646 nM | O=C(NCCO)c1cccc(-c2cccc3c2CC(Cc2cccc(C(F)(F)F)c2)O3)c1 (racemic) | – |
| 74.8% | 34.7 nM | O=C(NCCO)c1cccc(-c2cccc3cc(Cc4cccc(C(F)(F)F)c4)oc23)c1 | – |
| 85.7% | 28.2 nM | O=C(NCCO)c1cccc(-c2cccc3oc(Cc4cccc(C(F)(F)F)c4)cc23)c1 | – |
| 79.6% | 37.2 nM | O=C(NCCO)c1cccc(-c2cccc3cc(Cc4cccc(C(F)(F)F)c4)sc23)c1 | – |
| 68.6% | 38 nM | O=C(NCCO)c1cccc(-c2cccc3sc(Cc4cccc(C(F)(F)F)c4)cc23)c1 | – |
| 69.7% | 64.6 nM | O=C(NCCO)c1cccc(-c2cccc3cn(Cc4cccc(C(F)(F)F)c4)nc23)c1 | – |
| 79.1% | 38.9 nM | O=C(NCCO)c1cccc(-c2cccc3nn(Cc4cccc(C(F)(F)F)c4)cc23)c1 | – |
